In ChEMBL document CHEMBL4184325, “Discovery of 4,7-Diamino-5-(4-phenoxyphenyl)-6-methylene-pyrimido[5,4- b]pyrrolizines as Novel Bruton's Tyrosine Kinase Inhibitors” (J Med Chem, 2018):
Active and inactive are the calls of the source. The rule behind the calls is not given here.

What was measured:
TMD8 [1] = experiment: Cell cycle arrest in human TMD8 cells assessed as accumulation at G1 phase at 1 nM after 48 hrs by propidium iodide staining-based flow cytometric method (reference value: 51.33%); type: functional
TMD8 [2] = experiment: Induction of apoptosis in human TMD8 cells assessed as late apoptotic cells at 1000 nM after 72 hrs by Annexin-FITC/propidium iodide staining-based flow cytometric method (reference value: 3.2%); type: functional
TMD8 [3] = experiment: Induction of apoptosis in human TMD8 cells assessed as early apoptotic cells at 10 nM after 72 hrs by Annexin-FITC/propidium iodide staining-based flow cytometric method (reference value: 7.98%); type: functional
Mus musculus = experiment: In vivo inhibition of BTK in human TMD8 cells xenografted in CB17 SCID nude mouse assessed as decrease in PLCgamma2 phosphorylation at Y759 at 15 mg/kg, […] by Western blot method; type: functional, organism-based
TMD8 [4] = experiment: Induction of apoptosis in human TMD8 cells after 72 hrs by Annexin-FITC/propidium iodide staining-based flow cytometric method; type: functional, cell-based
[5] = Drug metabolism in rat liver microsomes assessed as (S)-N-(4-amino-5-(4-hydroxyphenyl)-6-methylene-7,8-dihydro-6H-pyrimido[5,4-b]pyrrolizin-7-yl)acrylamide formation after 3 hrs; type: ADME, microsome
[6] = target: Receptor tyrosine-protein kinase erbB-4 (Homo sapiens, UniProt Q15303); experiment: Inhibition of recombinant human ErbB4 using Poly(Glu, Tyr) 4:1 as substrate after 1 hr by ELISA
Chain of Receptor tyrosine-protein kinase erbB-4 (Q15303 whole entry): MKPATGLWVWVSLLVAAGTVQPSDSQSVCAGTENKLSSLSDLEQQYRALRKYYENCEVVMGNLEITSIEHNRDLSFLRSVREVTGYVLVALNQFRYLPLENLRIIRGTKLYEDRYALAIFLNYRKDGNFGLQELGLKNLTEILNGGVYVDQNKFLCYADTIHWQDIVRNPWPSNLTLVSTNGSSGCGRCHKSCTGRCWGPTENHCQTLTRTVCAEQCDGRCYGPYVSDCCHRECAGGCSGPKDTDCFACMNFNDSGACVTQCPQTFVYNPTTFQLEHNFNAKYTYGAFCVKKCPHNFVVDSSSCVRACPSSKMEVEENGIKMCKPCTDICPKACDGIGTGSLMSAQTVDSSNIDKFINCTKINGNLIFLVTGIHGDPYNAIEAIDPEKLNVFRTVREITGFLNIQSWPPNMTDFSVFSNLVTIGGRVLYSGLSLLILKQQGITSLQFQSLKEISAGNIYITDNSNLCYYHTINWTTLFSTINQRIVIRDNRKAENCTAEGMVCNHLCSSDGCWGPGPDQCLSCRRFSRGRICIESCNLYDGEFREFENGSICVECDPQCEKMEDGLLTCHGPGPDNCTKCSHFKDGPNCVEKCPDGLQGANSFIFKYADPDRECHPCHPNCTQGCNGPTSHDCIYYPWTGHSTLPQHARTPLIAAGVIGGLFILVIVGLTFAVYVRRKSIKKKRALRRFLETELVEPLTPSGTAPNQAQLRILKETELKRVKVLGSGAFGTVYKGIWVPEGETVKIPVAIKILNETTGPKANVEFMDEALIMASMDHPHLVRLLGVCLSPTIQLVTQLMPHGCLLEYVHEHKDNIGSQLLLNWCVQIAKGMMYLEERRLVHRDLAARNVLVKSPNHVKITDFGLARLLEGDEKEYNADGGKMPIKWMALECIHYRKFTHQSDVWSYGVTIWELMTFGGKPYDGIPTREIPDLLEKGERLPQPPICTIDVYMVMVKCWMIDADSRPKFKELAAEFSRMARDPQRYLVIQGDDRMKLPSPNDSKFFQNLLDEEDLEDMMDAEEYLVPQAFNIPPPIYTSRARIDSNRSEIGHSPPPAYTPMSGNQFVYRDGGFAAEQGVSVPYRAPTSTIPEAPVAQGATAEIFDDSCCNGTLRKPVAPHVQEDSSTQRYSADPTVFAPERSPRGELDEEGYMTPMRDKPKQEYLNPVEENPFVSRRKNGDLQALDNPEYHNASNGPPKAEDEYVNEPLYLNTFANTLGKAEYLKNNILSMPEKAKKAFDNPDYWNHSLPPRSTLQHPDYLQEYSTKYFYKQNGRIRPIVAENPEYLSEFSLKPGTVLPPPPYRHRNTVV
Outline: (§1)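 Kinase activity was measured by ELISA on wells precoated with 20 µg/mL poly(Glu,Tyr) 4:1. Enzyme was incubated with compound in 50 mM HEPES pH 7.4, 20 mM MgCl2, 0.1 mM MnCl2, 0.2 mM Na3VO4, 1 mM DTT with 5 µM ATP at 37 °C for 1 h. Phosphotyrosine was detected with PY99 antibody, HRP secondary and OPD, read at A492. IC50 is the mean of duplicates.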

[7] = target: Macrophage colony-stimulating factor 1 receptor (Homo sapiens, UniProt P07333); experiment: Inhibition of recombinant human CSF1R using Poly(Glu, Tyr) 4:1 as substrate after 1 hr by ELISA; outline: as §1
Chain of Macrophage colony-stimulating factor 1 receptor (P07333 whole entry): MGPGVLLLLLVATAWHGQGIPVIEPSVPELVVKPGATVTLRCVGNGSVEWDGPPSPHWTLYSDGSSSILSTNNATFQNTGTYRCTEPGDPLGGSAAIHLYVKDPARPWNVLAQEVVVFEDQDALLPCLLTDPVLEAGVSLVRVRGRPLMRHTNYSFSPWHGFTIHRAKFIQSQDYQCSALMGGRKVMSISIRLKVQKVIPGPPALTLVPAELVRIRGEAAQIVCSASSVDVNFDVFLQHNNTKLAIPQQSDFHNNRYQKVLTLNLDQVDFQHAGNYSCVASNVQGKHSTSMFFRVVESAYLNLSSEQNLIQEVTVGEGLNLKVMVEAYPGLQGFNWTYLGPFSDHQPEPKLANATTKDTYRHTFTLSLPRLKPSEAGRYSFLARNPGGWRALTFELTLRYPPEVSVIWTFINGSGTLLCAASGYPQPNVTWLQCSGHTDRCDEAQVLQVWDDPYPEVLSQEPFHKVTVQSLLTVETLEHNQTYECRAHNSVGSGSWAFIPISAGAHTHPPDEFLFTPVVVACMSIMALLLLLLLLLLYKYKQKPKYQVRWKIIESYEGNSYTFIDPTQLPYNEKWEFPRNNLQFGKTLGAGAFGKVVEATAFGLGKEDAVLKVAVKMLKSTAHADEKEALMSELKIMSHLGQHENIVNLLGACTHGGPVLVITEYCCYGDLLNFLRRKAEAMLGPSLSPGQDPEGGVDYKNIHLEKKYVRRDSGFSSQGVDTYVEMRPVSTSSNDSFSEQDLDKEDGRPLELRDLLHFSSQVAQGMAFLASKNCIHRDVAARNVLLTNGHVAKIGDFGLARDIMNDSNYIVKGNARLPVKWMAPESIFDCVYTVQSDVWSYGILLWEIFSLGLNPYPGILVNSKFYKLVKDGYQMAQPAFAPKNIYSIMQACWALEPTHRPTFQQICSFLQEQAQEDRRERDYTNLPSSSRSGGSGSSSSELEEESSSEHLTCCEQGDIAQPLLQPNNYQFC

[8] = target: T1, Tyrosine-protein kinase Tec (Homo sapiens, UniProt P42680); experiment: Inhibition of recombinant human TEC using Poly(Glu, Tyr) 4:1 as substrate after 1 hr by ELISA; outline: as §1
T1 sequence (P42680 whole entry): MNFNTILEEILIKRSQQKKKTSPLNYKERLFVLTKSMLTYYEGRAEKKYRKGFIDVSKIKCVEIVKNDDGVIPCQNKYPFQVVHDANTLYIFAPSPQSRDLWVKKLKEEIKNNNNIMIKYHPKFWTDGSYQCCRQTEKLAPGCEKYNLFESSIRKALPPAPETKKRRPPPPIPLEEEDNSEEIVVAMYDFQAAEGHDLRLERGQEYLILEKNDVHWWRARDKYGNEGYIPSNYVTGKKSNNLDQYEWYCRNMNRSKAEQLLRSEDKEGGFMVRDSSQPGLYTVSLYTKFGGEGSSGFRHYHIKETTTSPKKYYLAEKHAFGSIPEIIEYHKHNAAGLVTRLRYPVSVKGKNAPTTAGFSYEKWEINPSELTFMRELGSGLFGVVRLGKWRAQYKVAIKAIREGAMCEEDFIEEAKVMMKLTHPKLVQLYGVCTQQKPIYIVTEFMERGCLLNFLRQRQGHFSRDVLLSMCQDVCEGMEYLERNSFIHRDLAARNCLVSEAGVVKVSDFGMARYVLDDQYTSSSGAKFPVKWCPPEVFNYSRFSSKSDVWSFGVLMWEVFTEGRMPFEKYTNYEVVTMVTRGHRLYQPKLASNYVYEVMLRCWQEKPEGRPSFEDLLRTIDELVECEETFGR

TMD8 [9] = experiment: Cell cycle arrest in human TMD8 cells assessed as accumulation at S phase at 10 nM after 48 hrs by propidium iodide staining-based flow cytometric method (reference value: 34.15%); type: functional
[10] = Drug metabolism in mouse liver microsomes assessed as (S,E)-N-(4-amino-6-methylene-5-(4-phenoxyphenyl)-7,8-dihydro-6H-pyrimido[5,4-b]pyrrolizin-7-yl)-3-hydroxyacrylamide formation after 3 hrs; type: ADME, microsome
TMD8 [11] = experiment: Cell cycle arrest in human TMD8 cells assessed as accumulation at G1 phase after 48 hrs by propidium iodide staining-based flow cytometric method; type: functional
[12] = Cmax in rat at 3 mg/kg, po; type: ADME, organism-based; parameters: dose 3 mg/kg, route oral; settings: in vivo
Outline: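 Rats dosed orally at 3 mg/kg; vehicle DMSO, Tween 80, normal saline; values are the average of three determinations.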

[13] = Drug metabolism in human liver microsomes assessed as (S,E)-N-(4-amino-6-methylene-5-(4-phenoxyphenyl)-7,8-dihydro-6H-pyrimido[5,4-b]pyrrolizin-7-yl)-3-hydroxyacrylamide formation after 3 hrs; type: ADME, microsome
[14] = target: T2, Tyrosine-protein kinase TXK (Homo sapiens, UniProt P42681); experiment: Inhibition of recombinant human TXK using Poly(Glu, Tyr) 4:1 as substrate after 1 hr by ELISA; outline: as §1
T2 sequence (P42681 whole entry): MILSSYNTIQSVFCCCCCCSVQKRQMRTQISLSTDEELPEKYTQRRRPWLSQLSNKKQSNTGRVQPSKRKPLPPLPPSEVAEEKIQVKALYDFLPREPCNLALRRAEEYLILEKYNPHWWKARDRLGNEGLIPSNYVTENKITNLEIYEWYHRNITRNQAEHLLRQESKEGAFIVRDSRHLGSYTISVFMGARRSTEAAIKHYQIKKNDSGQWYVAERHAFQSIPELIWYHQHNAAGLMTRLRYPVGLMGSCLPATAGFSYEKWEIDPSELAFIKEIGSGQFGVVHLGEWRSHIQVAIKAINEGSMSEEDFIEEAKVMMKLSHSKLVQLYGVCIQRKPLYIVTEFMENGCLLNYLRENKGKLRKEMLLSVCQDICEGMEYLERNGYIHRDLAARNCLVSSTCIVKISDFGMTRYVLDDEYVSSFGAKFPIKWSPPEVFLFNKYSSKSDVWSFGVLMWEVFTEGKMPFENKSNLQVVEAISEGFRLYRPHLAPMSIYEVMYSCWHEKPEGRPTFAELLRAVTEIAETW

Drug metabolism [5]: Metabolite_Detected | IC50 [6]: 0.6 nM | IC50 [7]: > 1000 nM | IC50 [8]: 1.4 nM | Drug metabolism [10]: Metabolite_Detected | Cmax [12]: 223 ng/mL | Drug metabolism [13]: Metabolite_Detected | IC50 [14]: 2.5 nM
Compound: C=CC(=O)N[C@@H]1Cn2c(c(-c3ccc(Oc4ccccc4)cc3)c3c(N)ncnc32)C1=C
Activity (TMD8 [1]): 57.41% | Activity (TMD8 [2]): 27.9% | Activity (TMD8 [3]): 27.6% | inhibition (Mus musculus): Active | Activity (TMD8 [4]): Dose-dependent effect | Activity (TMD8 [9]): 12.56% | Activity (TMD8 [11]): Dose-dependent effect
